Source: PubChem BioAssay
Inconclusive results are not listed. Activity calls are given as the source filed them.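 Rule for the calls, unless noted: active = cell viability at or below a set limit in both duplicate runs, the limit being the all-compound median minus 4 SD (cut at about 23% in these data, passing the limit was not always enough); inconclusive = no clear call, values can overlap the other calls; inactive = the rest.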

Experiments:
[1] = S. cerevisiae growth inhibition in permissive medium (OD615), pilot counter-assay for S. cerevisiae lifespan shortening project, permissive growth control (AID 705;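 active = growth inhibition above 25% in both replicates, a cutoff set 3 SD above the mean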); conditions: OD615, 24 h, at 10 µM, active compounds read high
Summary of the method: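 System: S. cerevisiae with engineered DeaD lifespan system. Medium: SC raffinose/galactose permissive medium. Doses: single compound dose of 10 µM, 0.25% DMSO final. Schedule: 24 h exposure, 30 °C. Measured by: OD615 turbidity read. Read-out: growth inhibition.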

[2] = S. cerevisiae growth inhibition in restrictive medium, OD615, pilot screen, restrictive growth control, yeast lifespan reduction project (AID 706;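 active = growth inhibition above a set limit, 3 SD over mean compound inhibition, in both replicates, cut at about 43% in these data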;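 note: modified DeaD lifespan yeast strain shifted to restrictive glucose medium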); conditions: OD615, 48 h, at 10 µM, active compounds read high
Summary of the method: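 Assay system – genetically modified Saccharomyces cerevisiae, DeaD replicative lifespan assay strain · Medium – CSMM-D glucose medium · Doses – 10 µM compound, 0.25% DMSO · Times – 4 h pre-incubation, 48 h exposure at 30 °C · Signal – optical density at 615 nm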

[3] = doxorubicin toxicity protection in MRP-1 cells – H69AR cells, CellTiter-Glo, duplicate, MRP-1 activator project, pilot screen (AID 807;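 active = viability increase at or above a cutoff of the median across tested compounds plus 3 SD, cut at about 8.5% in these data, passing the limit was not always enough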;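 note: compound pretreatment 18-22 h then 72 h combined with doxorubicin; 0% = doxorubicin alone and 100% = vehicle without doxorubicin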); conditions: H69AR viability with doxorubicin, CellTiter-Glo luminescence; at 10 µM; active compounds read high
[4] = viability of HCT116 without oncogenic beta-catenin – human colon tumor cells, pilot screen (AID 823); conditions: HCT116 beta-catenin knockout viability, CellTiter-Glo, 60 h; at 10 µM; active compounds read low;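 note: 0% = wells killed by 20 µM Hyamine and 100% = untreated DMSO cell wells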
[5] = viability of PTEN-null HCT116 cells – cell-based, HCT116 clonal line, CellTiter-Glo, pilot screen (AID 824;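 active = viability at or below 27.92% in each of two runs, the all-compound median minus 4 SD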;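 note: 0% = 20 µM Hyamine control and 100% = vehicle cell control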); conditions: HCT116 PTEN-deleted viability, 60 h, at 10 µM, active compounds read low
[6] = RAM pathway blockade in budding yeast – dse1pr::URA3 reporter, 5-FOA selection, pilot screen (AID 869;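 active = inhibition over a set limit, the all-compound mean plus 3 SD, in both replicate runs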;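 note: 0% = DMSO wells with no growth and 100% = 10 µM 1-NA-PP1 with full growth; RAM network block rescues cells from 5-FOA so hits raise OD615 growth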); conditions: S. cerevisiae dse1pr::URA3 5-FOA growth, OD615, 2 d; at 10 µM; active compounds read high; strain carries analog-sensitive mutant Cbk1 kinase
[7] = RAM signaling pathway blockade in yeast – S. cerevisiae, Pdr1DBD-CYC8 efflux-inhibited sensitized strain, primary screen (AID 1298;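 active = RAM network inhibition above 8.4% in each of two replicates, 3 SD over the compound average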;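 note: 0% = DMSO untreated cells without growth and 100% = 10 µM 1-NA-PP1 full growth; higher means more yeast growth rescued from 5-FOA killing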); conditions: S. cerevisiae cbk1-as DSE1-URA3 strain, 5-FOA growth OD615, 2 d; at 50 µM; active compounds read high

CC(=O)N1CCc2cc(C(=O)CN3CCC(C)CC3)ccc21
inactive: growth inhibition [1] -5.91% | growth inhibition [2] -4.73% | viability increase [3] -2.46% | viability [4] 104% | viability [5] 93.6% | inhibition [6] 1.56% | RAM network inhibition [7] 7.51%

Cc1ccc(C(=O)Nc2ccc(S(=O)(=O)N3CCN(C)CC3)cc2)o1
inactive: growth inhibition [1] -8.11% | growth inhibition [2] -0.785% | viability increase [3] -0.32% | viability [4] 104% | viability [5] 103% | inhibition [6] 1.32% | RAM network inhibition [7] 3.17%

CC(C)C(=O)Nc1ccc(Nc2ccccc2)cc1
inactive: growth inhibition [1] -3.29% | growth inhibition [2] -8.34% | viability increase [3] 0.79% | viability [4] 105% | viability [5] 104% | inhibition [6] 0.87% | RAM network inhibition [7] 2.52%

COC(=O)C1CCN(C(=O)c2ccccc2NC(C)=O)CC1
inactive: growth inhibition [1] -12% | growth inhibition [2] -16.4% | viability increase [3] -0.52% | viability [4] 101% | viability [5] 99.6% | inhibition [6] -0.23% | RAM network inhibition [7] 2.21%

O=C(CSc1nccn1-c1ccc(Cl)cc1)NCc1ccc2c(c1)OCO2
inactive: growth inhibition [1] -14.6% | growth inhibition [2] -8.19% | viability increase [3] -0.8% | viability [4] 96.3% | viability [5] 89.5% | inhibition [6] 1.3% | RAM network inhibition [7] 2.26%

COc1cccc2c(=O)n(CC(=O)NC3CCCC3)ccc12
inactive: growth inhibition [1] -19.3% | growth inhibition [2] -5.62% | viability increase [3] -1.22% | viability [4] 99.1% | viability [5] 94% | inhibition [6] -0.215% | RAM network inhibition [7] 3.83%
